TRPC6 activator = mouse TRPC6 channel activation; HEK293-TRPC6 membrane potential dye fluorescence; active compounds read high; AID 2550; B-score at 10 µM; actives 0.13% (n = 310,000); Q61143;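 active means B-score of the integrated fluorescence ratio above library mean plus 3 SD, and starting fluorescence ratio within library mean plus 5 SD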;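 further: higher score means more depolarization so channel activation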
TRPC4 agonist = TRPC4 (mouse) channel activation | HEK293 TRPC4beta/mu-opioid, Fluo4 calcium fluorescence; active compounds read high | B-score at 10 µM | actives 0.49% (n = 310,000);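 active means B-score above 5 SD of library B-scores, and initial fluorescence ratio not above library mean plus 5 SD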;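 further: positive B-score marks a calcium rise read as TRPC4 activation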
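Material: TRPC4beta and mu-opioid receptor HEK293 stable cells | Incubation: 45 min room-temperature Fluo4 loading, 110 s read | Detection: Kinetic Fluo4 calcium fluorescence | Measure: Integrated baseline-normalised fluorescence ratio, converted to per-well B score | Benchmarks: Low control buffer alone, high control maximal DAMGO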
Kir21 inh = inhibitors of mouse Kir2.1 inward-rectifier potassium channel | AID 1672 | actives 0.85% (n = 310,000) | HEK293-Kir2.1, FluxOR thallium flux fluorescence; active compounds read low | P35561 | B-score at 10 µM;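 active means fluorescence ratio B-score at or below minus 3 SD of library scores, with starting-brightness B-score within 2 SD, cut at about -4.2 in these data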;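 further: channel flux triggered by added potassium and thallium sulfate stimulus; B-score of peak minus minimum fluorescence over baseline after thallium stimulus; more negative B-score means stronger Kir2.1 block with less thallium influx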
Target sequence (P35561 whole entry, looked up): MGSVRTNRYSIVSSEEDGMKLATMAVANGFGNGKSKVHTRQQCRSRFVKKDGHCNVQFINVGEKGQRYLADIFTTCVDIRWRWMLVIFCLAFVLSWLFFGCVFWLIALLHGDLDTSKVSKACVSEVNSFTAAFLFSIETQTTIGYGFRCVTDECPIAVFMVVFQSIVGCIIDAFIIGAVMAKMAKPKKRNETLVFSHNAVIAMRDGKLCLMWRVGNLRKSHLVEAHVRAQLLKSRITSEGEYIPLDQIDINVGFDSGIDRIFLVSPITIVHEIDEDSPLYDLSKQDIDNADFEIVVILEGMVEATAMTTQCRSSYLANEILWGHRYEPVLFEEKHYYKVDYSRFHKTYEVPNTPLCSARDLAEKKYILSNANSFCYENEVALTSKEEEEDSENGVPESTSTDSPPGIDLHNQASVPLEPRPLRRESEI
TRPC6 inhibitor = mouse TRPC6 channel inhibition | Q61143 | HEK293-TRPC6, membrane potential dye, ACh-evoked depolarization; active compounds read low | B-score at 10 µM | actives 1.1% (n = 310,000);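 active means B-score under library mean minus 3 SD, initial fluorescence not abnormally high, positive integrated signal ratio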;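 further: B-score derived from integrated fluorescence ratio over the kinetic read; more negative B-score means stronger inhibition of depolarization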
TRPC4 potent = allosteric potentiators of mouse TRPC4 channel. AID 2227. HEK293 TRPC4beta/mu-opioid, DAMGO EC20, Fluo-4 Ca2+ flux; active compounds read high. Q9QUQ5. B-score at 10 µM. actives 0.42% (n = 310,000);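 active means B-score of calcium response area above 5 SD of library B-scores, with initial fluorescence ratio within 5 SD of library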;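 further: B-score of integrated fluorescence ratio over time as area under calcium response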
TRPC4 inh = inhibitors of mouse TRPC4 channel. Q9QUQ5. actives 0.39% (n = 300,000). B-score at 10 µM. HEK293 TRPC4beta/mu-opioid, DAMGO-evoked Fluo4 calcium flux; active compounds read low;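 active means B-score over 3 SD under the library average, no early fluorescence shift, positive overall ratio signal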
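System: stable TRPC4beta/mu-opioid receptor HEK293 cells; Dosing: single-point compound dosing; Measured by: Fluo4 Ca2+ flux fluorescence; Read-out basis: per-well B score of integrated baseline-normalized Fluo4 ratio.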
TRPC4 spec 2 = second check of whether TRPC6 inhibitors also affect mouse TRPC4. actives 42% (n = 920). shares compounds with TRPC6 inhibitor. inhibition, % at 10 µM. HEK293 TRPC4/MOR, membrane potential dye fluorescence; channel activated by saturating DAMGO dose;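 active means compounds whose fluorescence signal differed from control wells by over 3 SD, either direction, in both duplicate plates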
TRPC4 spec = selectivity of TRPC6 inhibitors: effect on mouse TRPC4 | actives 61% (n = 920) | shares compounds with TRPC6 inhibitor | AID 2777 | activity change, negative = inhibition, % at 10 µM | HEK293 TRPC4/mu-opioid, membrane potential fluorescence;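 active means rise or fall in signal beyond 3 SD of buffer-only wells in both replicate plates, either sign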;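 further: integrated kinetic ratio of fluorescence range over baseline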
HEK293 MPD ctr 2-1 = parental HEK293 nonspecific activity of TRPC6 inhibitors, second screen; shares compounds with TRPC6 inhibitor; parental HEK293 membrane potential dye fluorescence; maximal acetylcholine challenge after compound addition; signal change vs control, % at 10 µM; actives 31% (n = 920); AID 2779;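 active means membrane potential signal moving either way by over 3 SD of the maximum-effect control, in both duplicate plates, meaning non-specific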
HEK293 MPD ctr-1 = parental HEK293 nonspecific activity of TRPC6 inhibitors; shares compounds with TRPC6 inhibitor; parental HEK293 membrane potential dye fluorescence; membrane potential signal change, % at 10 µM; actives 60% (n = 920); AID 2780;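 active means membrane potential signal shifting up or down by more than 3 SD of buffer-only wells, on both duplicate plates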
HEK293 MPD ctr-2 = checks TRPC6 modulator effects in parental HEK293 cells | shares compounds with TRPC6 inhibitor | membrane potential dye fluorescence | membrane potential signal change, % at 10 µM | actives 51% (n = 2,400) | AID 488924;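 active means membrane potential signal moves up or down beyond 5 SD from buffer-only wells, on both duplicate plates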
HEK293 MPD ctr 2-2 = second check of TRPC6 modulator effects in parental HEK293 cells; inhibition, % at 10 µM; AID 488926; actives 14% (n = 2,400); membrane potential dye fluorescence; after compound, maximal acetylcholine stimulation; shares compounds with TRPC6 inhibitor;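 active means membrane potential signal drops by more than 5 SD from the mean control signal, in both duplicate plates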;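 further: plate controls were acetylcholine ECmax control wells for no effect and buffer only wells for full effect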
TRPC4 ctr mod = mouse TRPC4 off-target activity of TRPC6 modulators; percent change from control (negative = decrease, positive = increase), % at 10 µM; HEK293 TRPC4/mu-opioid, membrane potential fluorescence; AID 488927; shares compounds with TRPC6 inhibitor; actives 69% (n = 2,400);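 active means membrane potential signal moved up or down beyond 5 SD of buffer control wells, in both duplicate plates, actives on both sides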;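 further: plate controls were assay buffer wells for no effect and DAMGO maximal-effect wells for full effect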
TRPC4 ctr inh 2 = second selectivity test of TRPC6 modulators against mouse TRPC4; shares compounds with TRPC6 inhibitor; HEK293 TRPC4/mu-opioid, membrane potential dye fluorescence; stimulated with maximal-effect DAMGO; inhibition, % at 10 µM; actives 55% (n = 2,400); AID 488928;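 active means drop in membrane potential signal beyond 5 SD of the control wells in both duplicate plates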;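 further: TRPC4 counter screen for TRPC6 hits run under conditions tuned for TRPC6 not TRPC4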
TRPC6 block conf = mouse TRPC6 inhibitor confirmation; shares compounds with TRPC6 inhibitor; HEK293-TRPC6, membrane potential dye, ACh-evoked depolarization; inhibition, % at 10 µM; actives 43% (n = 3,300); AID 488960;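 active means fluorescence ratio falls more than 5 SD below the full-stimulation control mean, in both duplicate runs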;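 further: integrated fluorescence ratio of peak minus minimum over baseline after agonist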
TRPC6 act conf = confirmation of mouse TRPC6 activators; actives 11% (n = 2,800); shares compounds with TRPC6 inhibitor; HEK293-TRPC6 membrane potential dye fluorescence, FDSS; activation, % at 10 µM;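 active means ratio signal rise beyond 5 SD above unstimulated control wells' mean, seen in both duplicate runs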;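 further: plate controls were buffer EC0 wells for no effect and acetylcholine ECmax response for full effect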
* hit, by the source's call; i = inactive; / = no result given; + = active, no number. Sampled rows, rich in hits. Any-hit rate of the full collection: about 2.9%.

SMILES	TRPC6 activator	TRPC4 agonist	Kir21 inh	TRPC6 inhibitor	TRPC4 potent	TRPC4 inh	HEK293 MPD ctr-2	HEK293 MPD ctr 2-2	TRPC4 ctr mod	TRPC4 ctr inh 2	TRPC6 block conf	TRPC6 act conf	others
O=C(c1cccc(OC2CCN(Cc3cccc(OCCO)c3)CC2)c1)N1CCCC1	i	i	-0.64	i	i	i	/	/	/	/	/	/
Cc1nn2c(NCCCN(C)C)c3c(nc2c1-c1ccccc1)CCCC3	i	i	-0.03	-6.77*	i	i	/	/	/	/	63.0%*	i	TRPC4 spec 2=72.5%*;TRPC4 spec=-19.1%*;HEK293 MPD ctr 2-1=i;HEK293 MPD ctr-1=-296.5%*
O=S(=O)(c1ccc(Cl)cc1)N1CCN(C2CCN(Cc3ccccc3)CC2)CC1	i	i	-3.41	i	i	i	/	/	/	/	/	/
O=C(Nc1ccccc1C(=O)Nc1nnc(C(F)(F)F)s1)c1ccccc1	i	i	-2.37	-6.96*	i	i	/	/	/	/	84.4%*	i	TRPC4 spec 2=i;TRPC4 spec=16.4%*;HEK293 MPD ctr 2-1=i;HEK293 MPD ctr-1=11.0%*
NCCSc1c(-c2ccc(Cl)cc2)[nH]c2ccccc12	i	129*	-9.88*	-6.69*	i	i	/	/	/	/	68.6%*	i	TRPC4 spec 2=23.0%*;TRPC4 spec=-11.7%*;HEK293 MPD ctr 2-1=i;HEK293 MPD ctr-1=-323.0%*
NC1=NC(=Nc2ccc(Br)cc2)c2ccccc21	i	i	2.48	-5.02*	i	i	i	i	-17.0%*	40.0%*	i	i
N#Cc1nc(-c2cccc3ccccc23)oc1NCCN1CCCCC1	i	i	-4.93*	-7.57*	i	i	/	/	/	/	i	i	TRPC4 spec 2=i;TRPC4 spec=i;HEK293 MPD ctr 2-1=i;HEK293 MPD ctr-1=i
C/C(=N\NC(=S)Nc1ccccc1C)c1ccc(O)cc1	i	i	-0.85	i	i	i	/	/	/	/	/	/
CCCc1nc2c(C)cc(C)cc2c(N)c1CC	i	i	1.11	-5.99*	i	i	-94.0%*	i	-18.5%*	60.5%*	i	i
CN(C)CCCN1C(=O)C2CCc3[nH]c4ccccc4c3C2C1=O (stereo unspecified)	i	i	-0.93	i	i	i	/	/	/	/	/	/
CC(=O)C(Cc1cccc(F)c1)(Cc1cccc(F)c1)C(C)=O	i	i	-2.22	-5.95*	i	i	113.5%*	i	34.0%*	i	i	/
COC(=O)c1[nH]c2cc(C)ccc2c1NC(=O)CN1CCCc2ccccc21	i	i	-1.4	-11*	i	i	/	/	/	/	i	i	TRPC4 spec 2=i;TRPC4 spec=-10.5%*;HEK293 MPD ctr 2-1=i;HEK293 MPD ctr-1=i
Oc1ccc(CCNc2ncnc3ccc(Cl)cc23)cc1	i	i	0.98	i	i	i	/	/	/	/	/	/
Cc1nc2nc(SCC(=O)NCCCN3CCCCCC3)nn2c(C)c1Cc1ccccc1Cl	i	i	-1.11	i	i	i	/	/	/	/	/	/
Cc1ccnc(SCCn2c(N3CCN(Cc4ccccc4)CC3)nc3c2c(=O)[nH]c(=O)n3C)n1	i	i	-0.52	-10.2*	i	i	-339.5%*	71.0%*	-61.0%*	57.0%*	59.0%*	i
O=C(CNC(=O)c1sc2ccccc2c1Cl)NCc1cccc(C(F)(F)F)c1	i	i	-0.24	i	i	i	/	/	/	/	/	/
OCCNc1nc(Nc2ccc(Br)cc2)nc2ccccc12	i	i	-13.3*	-7.04*	i	i	/	/	/	/	i	i	TRPC4 spec 2=46.0%*;TRPC4 spec=-20.5%*;HEK293 MPD ctr 2-1=i;HEK293 MPD ctr-1=-181.0%*
CC1(C)CC(=O)C=C(Nc2cccc(Cl)c2Cl)C1	i	i	-0.01	i	i	i	/	/	/	/	/	/
Cc1cc(C)c(OCCCCN2CCNCC2)c(C)c1	i	i	-1.73	-5.72*	i	i	i	i	i	54.0%*	43.5%*	/
COc1ccc(S(=O)(=O)N2CCC(N3CCCC3)CC2)cc1	i	i	0.05	i	i	i	/	/	/	/	/	/
CC1SC(c2ccc(F)cc2)N(CCc2ccccc2)C1=O (stereo unspecified)	i	i	-2.83	i	i	i	/	/	/	/	/	/
CN(C)CCN(C(=O)c1cccc(N2C(=O)CCC2=O)c1)c1nc2ccc(Br)cc2s1	i	i	0.99	i	i	i	/	/	/	/	/	/
C=C(C)CC1(NC(C)c2ccccc2)CCCCC1 (stereo unspecified)	i	i	-4.91*	-5.06*	i	i	i	i	23.5%*	i	i	i
COC(=O)c1cccc2c1-c1ccccc1/C2=N\NC(N)=O	i	i	0.15	i	i	i	/	/	/	/	/	/

Screening results as filed in PubChem.
